Source: PubChem
SENP1 FRET inh: blocks the human SENP1 SUMO protease catalytic domain; Q9P0U3; recombinant SENP1 catalytic domain, CyPet-SUMO1-YPet FRET cleavage; inhibition, % at 10 µM; 360,000 tested, 0.21% active;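 active = inhibition at least 30% at 10 µM, raw YFP signal under a set limit, fluorescence ratio 0.5 to 1.5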
Target sequence (Q9P0U3 419-644 limits assumed): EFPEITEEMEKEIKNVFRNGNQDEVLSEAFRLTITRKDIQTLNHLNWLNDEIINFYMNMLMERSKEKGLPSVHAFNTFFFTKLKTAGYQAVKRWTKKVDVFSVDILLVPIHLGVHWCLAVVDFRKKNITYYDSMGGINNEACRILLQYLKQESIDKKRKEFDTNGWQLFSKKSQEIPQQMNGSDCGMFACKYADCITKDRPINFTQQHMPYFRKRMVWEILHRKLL
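Test system: recombinant human SENP1 catalytic domain, His6-tagged / Medium: pH 8 Tris buffer with EDTA, NaCl, BME, BSA, NP40, catalase / Also added: SUMO1 FRET substrate flanked by Cypet and Ypet, 25 nM / Times: 50 min reaction at room temperature / Signal: FRET, CFP and YFP emission / Control set: no-enzyme low control and enzyme-plus-DMSO high control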
NR3A LBD binder: NR3A (human) ligand-binding domain modulation | Tm shift relative to glycine control, % at 25 µM | 340,000 tested, 2.5% active | NR3A LBD differential scanning fluorimetry, Tm shift; 0% = protein alone, 100% = glycine-bound protein;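 active = melting temperature shift of at least 10% of the positive control shift, at one fixed dose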
ATG4B inhibitor: blocks human ATG4B protease cleavage of LC3 substrate | Q9Y4P1 | ATG4B cleavage of LC3-PLA2, NBD-HPC fluorescence, 1 h | inhibition, % at 8.33 µM | 340,000 tested, 0.51% active; in the data active = inhibition above about 40%
Target sequence (Q9Y4P1 whole entry, looked up): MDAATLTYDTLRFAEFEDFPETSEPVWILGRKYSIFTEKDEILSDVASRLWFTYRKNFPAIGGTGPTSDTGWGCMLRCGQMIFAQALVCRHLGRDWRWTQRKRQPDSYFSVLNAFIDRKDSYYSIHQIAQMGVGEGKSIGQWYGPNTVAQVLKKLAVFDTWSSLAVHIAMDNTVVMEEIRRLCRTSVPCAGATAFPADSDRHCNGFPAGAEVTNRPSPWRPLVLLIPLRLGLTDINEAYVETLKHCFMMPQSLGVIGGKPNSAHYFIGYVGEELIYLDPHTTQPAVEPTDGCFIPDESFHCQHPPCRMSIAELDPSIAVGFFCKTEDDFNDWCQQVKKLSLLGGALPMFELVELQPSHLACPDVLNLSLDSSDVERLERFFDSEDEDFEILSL
UCH37 inh: human UCH37 deubiquitinating enzyme inhibition; Q9Y5K5; purified proteasome/UCH37, Ub-AMC cleavage fluorescence; inhibition, % (concentration not given with the values); 330,000 tested, 0.33% active; AID 588478;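 active = mean inhibition over replicate wells above about 20%, limit read from the data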
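Schedule: 30 min plus 25 min, room temperature / Material: human UCH37 within purified proteasomes / Technique: AMC fluorescence intensity at 355/460 nm / Buffer or medium: pH 7.4 Tris-HCl (50 mM) with ovalbumin, ATP-MgCl2, DTT / Controls: wells without proteasome as full block, compound-free enzyme plus substrate as uninhibited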
NadD block: NadD (S. aureus) enzyme inhibition | 360,000 tested, 0.78% active | inhibition, % at 20 µM | purified NadD enzyme, colorimetric absorbance read-out; in the data active = inhibition above about 26%
NadD inh conf: confirmation of Staphylococcus aureus NadD inhibitors | AID 624309 | shares compounds with NadD block | purified S. aureus NadD, colorimetric enzyme assay | inhibition, % at 20 µM | 2,000 tested, 13% active; in the data active = inhibition mostly above about 42%, no sharp cut-off; inactive = mostly below about 42%
Numbers stand for hits; – = inactive; · = no result shown. Shown are actives, neighbours in structure and some others; about 3.6% of the full set was active somewhere.

SMILES | SENP1 FRET inh | NR3A LBD binder | ATG4B inhibitor | UCH37 inh | NadD block | NadD inh conf
N=c1c(C(=O)NCc2ccco2)cc2c(=O)n3ccccc3nc2n1CCc1ccccc1 | – | – | – | – | – | ·
Cc1ccc(-c2csc(NC(CO)c3nc4ccccc4n3CCOCCO)n2)cc1 (configuration not stated) | – | – | – | – | – | ·
Cc1ccc([N+](=O)[O-])cc1N=Nc1c(C)[nH]n(C(N)=S)c1=O | – | – | – | – | – | ·
Cc1[nH]c2ccccc2c1C(=O)CSc1nccc(=O)[nH]1 | – | – | – | – | – | ·
Cc1ccnc(NS(=O)(=O)c2ccc(NC(=O)c3cc(-c4ccc(Br)cc4)nc4ccccc34)cc2)n1 | – | – | – | · | 74 | 46
Cc1ccc(Cn2c(=N)c(S(=O)(=O)c3ccc(Br)cc3)cc3c(=O)n4ccccc4nc32)cc1 | – | – | – | – | – | ·
COC(=O)CCCC1=CC2=CC(=O)C(C)(OC(=O)CCc3ccccc3)C(=O)C2=CO1 (configuration not stated) | – | – | – | · | 41 | 72
O=C(NN=Cc1ccc(-c2cccc(C(F)(F)F)c2)o1)c1ccccc1Br | · | · | · | – | · | ·
Nc1c(C(=O)Nc2nc3ccccc3s2)sc2nc(-c3cccs3)ccc12 | – | 28 | – | – | 34 | –
c1cncc(-c2cn(C[C@H]3CC[C@H](Cn4cc(-c5cccnc5)nn4)O3)nn2)c1 | – | – | – | – | – | ·
CS(=O)(=O)N1CCc2cc(-c3csc(NC(=O)C(c4ccccc4)c4ccccc4)n3)ccc21 | – | – | – | – | 30 | –
COc1ccccc1C(=O)NCC(=O)N/N=C/c1ccc([N+](=O)[O-])cc1 | – | – | – | · | – | ·
O=C(NN=C/C(Cl)=C\c1ccccc1)c1ccco1 | · | · | · | – | · | ·
O=C(O)COc1ccccc1C=NNC(=O)CNC(=O)c1ccco1 | · | · | · | – | · | ·
CCN=C1NN=C(c2cc(C)n(Cc3ccco3)c2C)CS1 | – | – | – | – | 37 | –
Cc1ccc(-c2cc(-c3ccccc3Cl)c(C#N)c(N)n2)o1 | – | – | – | – | 68 | 57
COc1ccc(-c2ccc3[nH]c4c(c3c2)CCN2C[C@@H]([C@H](C)OC(=O)Nc3cc(Cl)cc(Cl)c3)[C@@H](N(C)C(=O)Nc3cc(Cl)cc(Cl)c3)C[C@@H]42)cc1 | – | · | · | · | 38 | –
CC(O)c1cccc(NC(=O)CCC(=O)O)c1 (configuration not stated) | – | – | – | – | – | ·
CCOc1ccc(CCN2C(=O)C(=O)N([C@@H](Cc3ccc(O)cc3)CN3CCC[C@H]3CN3C(=O)C(=O)NC[C@@H]3Cc3ccccc3)C[C@@H]2Cc2ccc(O)cc2)cc1 | – | · | · | · | 30 | –
COc1cc2c(cc1[N+](=O)[O-])-c1ccc([N+](=O)[O-])cc1C2=NNC(N)=S | – | · | · | · | 48 | –
CN(C)C=Nc1[nH]ncc1C#N | · | · | · | – | · | ·
Cc1cccc(COc2ccc(/C=N/NC(=O)c3nnn(-c4nonc4N)c3CN3CCCCC3)cc2)c1 | – | 13 | – | · | 31 | –
Clc1ccccc1-c1ccc(/C=N/Nc2nncc(-c3ccccc3)n2)o1 | – | – | – | · | 32 | –
O=C(NC(=S)Nc1cccc(S(=O)(=O)NC2=NCCC2)c1)c1cc(-c2ccco2)nc2ccccc12 | – | – | – | – | 41 | 52
Oc1ccc(C[C@H]2CNC(=S)N2C[C@H]2CCCN2C[C@H](Cc2ccccc2)N2C[C@H](Cc3ccc(O)cc3)N(CCc3ccccc3)C2=S)cc1 | – | · | · | · | 46 | –
SMILES | SENP1 FRET inh | NR3A LBD binder | ATG4B inhibitor | UCH37 inh | NadD block | NadD inh conf
COCCn1c(C)cc(C2=NNC(=Nc3ccccc3)SC2)c1C | – | – | – | – | 36 | –
Cc1ccc2cc3cc(C(=O)N(CC(=O)NC4CCCC4)c4cccc(C)c4C)sc3nc2c1 | – | – | – | – | 34 | –
O=C(Cn1cnc2c(nnn2Cc2ccc(Cl)cc2)c1=O)c1ccccc1 | – | – | – | – | – | ·
O=C(Nc1cccc(S(=O)(=O)NC2=NCCCCC2)c1)c1cc(-c2ccc(Cl)cc2)nc2ccccc12 | – | – | – | – | 26 | –
Cc1ccc(Oc2ccc(C=NO)cn2)cc1 | · | · | · | – | · | ·
Cc1cccc(N=C2NC(=O)/C(=C\c3cccs3)S2)c1 | – | – | – | – | – | ·
Cn1cc(C(=O)N/N=C/c2cccc([N+](=O)[O-])c2)c2ccccc21 | – | – | – | · | – | ·
O=C(/C=C/c1ccc2ccccc2n1)c1cc(Cl)ccc1O | – | – | – | – | 33 | –
Cc1cccc(Nc2nnc(SC/C(O)=C(\C#N)c3nc4ccccc4[nH]3)s2)c1 | – | 10 | – | – | 32 | –
COc1ccc(C(=O)NC2CC2)cc1OC1CCN(Cc2cnn(C)c2C)CC1 | – | – | – | – | – | ·
Cc1cccc(OCC(=O)Nc2ccc(N3CCCC3)cc2)c1C | – | – | – | – | 43 | –
S=c1[nH]nc(-c2cc(-c3ccccc3)n[nH]2)n1/N=C/C(Br)=C/c1ccccc1 | – | 17 | – | · | 62 | –
O=C1Nc2ccccc2N=C(c2ccc3c(c2)OCO3)C1N(C(=O)c1ccc2ccccc2c1)C1CC1 (configuration not stated) | – | · | · | · | 35 | –
COC(=O)C1CC(=NNS(=O)(=O)c2ccc(C)cc2)c2ccsc2C1 (configuration not stated) | · | · | · | – | · | ·
O=C(NCc1cccs1)c1ccccc1 | – | – | – | – | – | ·
CCOC(=O)Cc1csc(NC(=O)c2sc3nc4c(C)cc(C)cc4cc3c2N)n1 | – | – | – | – | 40 | –
COc1ccc(S(=O)(=O)/N=C2/NC(=O)/C(=C\c3cc(OC)c(OC)cc3[N+](=O)[O-])S2)cc1 | – | – | – | – | – | ·
COC(=O)Cn1c(=NC(=O)c2sc3ccccc3c2Cl)sc2cc(S(N)(=O)=O)ccc21 | – | 13 | – | · | 37 | –
CN(C(=NS(=O)(=O)c1cccs1)c1ccccc1)c1ccccc1 | · | · | · | – | · | ·
CCn1cc(C=NNC(=O)c2csc3ccccc23)c(C)n1 | · | · | · | – | · | ·
NC(=O)[C@H]1CC2(CC(c3cccc(NC(=O)CC(c4ccccc4)c4ccccc4)c3)=NO2)CN1C(=O)C(c1ccccc1)c1ccccc1 (some centres not stated) | – | – | – | – | 33 | –
O=C(CSc1nc2ccccc2o1)NN=Cc1ccccc1C(=O)O | · | · | · | – | · | ·
Cc1ccc(Nc2nc(-c3sc(NC(=O)c4ccco4)nc3C)cs2)cc1 | – | – | – | – | 33 | –
COc1ccc(C(=O)Nc2ccc3[nH]ccc3c2)cc1OC | – | – | – | – | – | ·
COc1ccc(CC(N)c2csc(NC(=O)Nc3ccccc3-c3ccccc3)n2)cc1 (configuration not stated) | – | · | · | · | 31 | –
COc1c(C)oc2cc(O)ccc2c1=O | – | – | – | – | – | ·
CCOC(=O)Cn1c(=NC(=O)c2sc3ccccc3c2Cl)sc2cc(S(N)(=O)=O)ccc21 | – | – | – | – | 51 | –
